Measurements from different studies.
Protocols differ between the studies behind these lines.
Action: inhibitor
rep main protease: Replicase polyprotein 1ab, main protease (rep, Severe acute respiratory syndrome coronavirus 2, UniProt P0DTD1)
rep papain-like protease: Replicase polyprotein 1ab, papain-like protease (rep, Severe acute respiratory syndrome coronavirus 2, UniProt P0DTD1)
rep methyltransferase: Replicase polyprotein 1ab, methyltransferase (rep, Severe acute respiratory syndrome coronavirus 2, UniProt P0DTD1)

CN(C)[C@@H]1C(O)=C(C(N)=O)C(=O)[C@@]2(O)C(O)=C3C(=O)c4c(O)cccc4[C@@](C)(O)[C@H]3[C@H](O)[C@@H]12 — IC50 (rep main protease; enzyme activity in cells): > 60 µM
CCOc1ccc(Nc2nc(-c3c(C)nc4ccccn34)cs2)cc1 — IC50 (rep main protease; enzyme activity): 5.05 µM
N#Cc1c(N)[nH]c2cc(/C=C/c3cccc(F)c3)ccc12 — IC50 (rep papain-like protease; enzyme activity; fluorescence): > 100 µM
O=c1[nH]nc(Sc2ncc([N+](=O)[O-])s2)n1-c1ccc2c(c1)OCCO2 — IC50 (rep main protease; enzyme activity): 0.3 µM
COCCn1c2c([n+](Cc3cnccn3)c1C)C(=O)c1ccccc1C2=O — IC50 (rep papain-like protease; enzyme activity; FRET; pH 7.5): 20.2 µM
Cc1cccc(C)c1OCC(=O)N[C@@H](Cc1ccccc1)[C@@H](O)C[C@H](Cc1ccccc1)NC(=O)[C@H](C(C)C)N1CCCNC1=O — IC50 (rep main protease; enzyme activity in cells): > 20 µM
CCOC(=O)c1c(NC(=O)c2ccc3c(c2)CC(c2ccccc2)OC3=O)sc(C)c1C (stereo not drawn) — IC50 (rep methyltransferase; enzyme activity): 47.9 µM
Cc1ccc2[nH]ncc2c1C(=O)NC[C@H]1Cc2ccccc2CN1C(=O)C[C@H](C)c1ccco1 — IC50 (rep main protease; enzyme activity): 56.9 µM
CC(C)[C@H](NC(=O)[C@H](CCCNC(=N)N)NC(=O)N[C@@H](Cc1ccccc1)C(=O)O)C(=O)N[C@H](C=O)CCCNC(=N)N — IC50 (rep main protease; enzyme activity; FRET): 48.6 µM
c1ccc(-c2nc(N3CCOCC3)[s+]n2-c2ccccc2)cc1 — IC50 (rep main protease; enzyme activity): 0.328 µM
O=C(NC[C@@H]1c2ccccc2CCN1C(=O)/C=C/c1cn[nH]c1)c1cncc2ccc(F)cc12 — IC50 (rep main protease; enzyme activity): 18.7 µM
O=C1c2ccccc2NC(c2cc(Cl)ccc2O)N1N=Cc1cc(Cl)ccc1O (stereo not drawn) — IC50 (rep main protease; enzyme activity in cells): 10 µM
O=C(Oc1cncc(Cl)c1)c1cc2c(Cl)cc(Cl)cc2[nH]1 — IC50 (rep main protease; enzyme activity): 0.0233 µM
Cc1nn(-c2ccc(Cl)cc2)c2c1C(c1ccc(Cl)c(Cl)c1)C(C#N)=C(N)O2 (stereo not drawn) — IC50 (rep main protease; enzyme activity): 100 µM
O=C(CC1Sc2ncnn2C1=O)Nc1ccc(Br)cc1 (stereo not drawn) — IC50 (rep main protease; enzyme activity; fluorescence): > 20 µM
COc1ccc(-c2nc(NC(=O)c3ccc(C)c(F)c3)n[nH]2)cc1OC — IC50 (rep main protease; enzyme activity): 0.47 µM
Oc1cc(O)c2c(c1)O[C@H](c1ccc(O)c(O)c1)[C@H](O)C2 — IC50 (rep main protease; enzyme activity): 0.05 µM
COC(=O)C1=C(C(=O)OC)C(c2ccc(Cl)cc2)c2sc(=O)[nH]c2S1 (stereo not drawn) — IC50 (rep methyltransferase; enzyme activity): 74.9 µM
C[S+]([O-])CCCCN=C=S (stereo not drawn) — IC50 (rep main protease; enzyme activity): 5.5 µM
Cc1ccc(-c2nc(N3CCN(C)CC3)s[n+]2-c2ccccc2)cc1 — IC50 (rep main protease; enzyme activity): 0.534 µM
Cc1ccc(C(=O)Nc2ccc(S(=O)(=O)O)c3cc(S(=O)(=O)O)cc(S(=O)(=O)O)c23)cc1NC(=O)c1cccc(NC(=O)Nc2cccc(C(=O)Nc3cc(C(=O)Nc4ccc(S(=O)(=O)O)c5cc(S(=O)(=O)O)cc(S(=O)(=O)O)c45)ccc3C)c2)c1 — IC50 (rep methyltransferase; enzyme activity): 105 µM
O=C(Cn1nnc2ccccc21)Nc1ccccc1N1CCc2sccc2C1 — IC50 (rep main protease; enzyme activity): > 100 µM
COc1cc(Br)cc(C=NN2C(=O)c3ccccc3NC2c2cc(Br)cc(OC)c2O)c1O (stereo not drawn) — IC50 (rep main protease; enzyme activity in cells): > 40 µM
Clc1ccc(C(Cn2ccnc2)OCc2csc3c(Cl)cccc23)c(Cl)c1 (stereo not drawn) — IC50 (rep main protease; enzyme activity in cells): 7.45 µM
CCN(CC)S(=O)(=O)c1cccc(-n2sc3ccccc3c2=O)c1 — IC50 (rep main protease; enzyme activity): > 20 µM
COc1cc(C[C@@H](C)[C@@H](C)Cc2ccc(O)c(OC)c2)ccc1O — IC50 (rep main protease; enzyme activity; FRET): 4.12 µM
CC(Cc1ccc(O)c(O)c1)C(C)Cc1ccc(O)c(O)c1 (stereo not drawn) — IC50 (rep methyltransferase; enzyme activity): 10.3 µM
Sc1ncnc2nc[nH]c12 — IC50 (rep papain-like protease; enzyme activity; FRET; pH 7.5): > 60 µM
CCOc1nc2cccc(C(=O)OC(C)OC(=O)OC3CCCCC3)c2n1Cc1ccc(-c2ccccc2-c2nn[nH]n2)cc1 (stereo not drawn) — IC50 (rep methyltransferase; enzyme activity): 30 µM
Cc1nocc1C(=O)N1Cc2ccccc2[C@@H](CNC(=O)c2cncc3ccc(F)cc23)C1 — IC50 (rep main protease; enzyme activity): 56.8 µM
c1ccc([Se][Se]c2ccccc2)cc1 — IC50 (rep main protease; enzyme activity; FRET): 1.33 µM
COc1cc(C[C@@H](C)[C@@H](C)Cc2cc(O)c(OC)c(OC)c2)cc(O)c1OC — IC50 (rep papain-like protease; enzyme activity; FRET): 5.23 µM
CN(CCCN1c2ccccc2CCc2ccccc21)CC(=O)c1ccc(Cl)cc1 — IC50 (rep main protease; enzyme activity): 11.4 µM
C[C@H]1[C@H](OC(=O)CCC(=O)O)O[C@@H]2O[C@@]3(C)CC[C@H]4[C@H](C)CC[C@@H]1[C@@]24OO3 — IC50 (rep main protease; enzyme activity in cells): 2.41 µM
CC(=O)N[C@@H](CS)C(=O)O — IC50 (rep papain-like protease; enzyme activity): > 150 µM
CC(C)c1nc(CN(C)C(=O)N[C@@H](CCN2CCOCC2)C(=O)N[C@H](CC[C@H](Cc2ccccc2)NC(=O)OCc2cncs2)Cc2ccccc2)cs1 — IC50 (rep main protease; enzyme activity in cells): > 20 µM
CC(C)C[C@H](NC(=O)[C@@H](NC(=O)OCc1ccccc1)C(C)(C)C)C(=O)N(C)N(C#N)CCC(N)=O — IC50 (rep main protease; enzyme activity): 0.775 µM
Cc1c(O)cccc1C(=O)N[C@@H](CSc1ccccc1)[C@H](O)CN1C[C@H]2CCCC[C@H]2C[C@H]1C(=O)NC(C)(C)C — IC50 (rep main protease; enzyme activity): > 240 µM
O=C(O)c1nnn(-c2nccs2)c1-c1ccc2c(c1)OCO2 — IC50 (rep methyltransferase; enzyme activity): 55.8 µM
COC(=O)C1=C(C)NC(C)=C(C(=O)OCCN2CCN(C(c3ccccc3)c3ccccc3)CC2)C1c1cccc([N+](=O)[O-])c1 (stereo not drawn) — IC50 (rep main protease; enzyme activity in cells): > 10 µM
O=C1C(Cl)=C(Cl)C(=O)C(Cl)=C1Cl — IC50 (rep main protease; enzyme activity): 0.18 µM
COC(=O)N[C@H](C(=O)N[C@@H](Cc1ccccc1)[C@@H](O)CN(Cc1ccc(-c2ccccn2)cc1)NC(=O)[C@@H](NC(=O)OC)C(C)(C)C)C(C)(C)C — IC50 (rep main protease; enzyme activity in cells): > 60 µM
CC(C)c1nnc(NC(=O)c2cccc(N3C(=O)c4ccccc4C3=O)c2)s1 — IC50 (rep methyltransferase; enzyme activity): 35.6 µM
CCOc1nc2cccc(C(=O)O)c2n1Cc1ccc(-c2ccccc2-c2nnn[nH]2)cc1 — IC50 (rep main protease; enzyme activity in cells): > 60 µM
Oc1c(Cl)cc(Cl)c(Cl)c1Cc1c(O)c(Cl)cc(Cl)c1Cl — IC50 (rep methyltransferase; enzyme activity): 8.65 µM
